Calls of active or inactive are those of the source. The calls are words filed in the database; no cut-off is given here.
Columns and labels:
[1] = Anticancer activity against human BE(2)-C cells transfected with pMEP4 empty vector assessed as reduction of cell viability at 20 uM after 72 hrs by Alamar blue assay; assay type: functional
How it was run: (§1)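 BE(2)-C neuroblastoma cells stably carrying RARβ cDNA in pMEP4 episomal vector, or empty pMEP4, in DMEM with L-glutamine and 10% FCS at 37 °C, 5% CO2. Cells attached 24 h in 96-well plates, then treated 72 h. Alamar blue absorbance at 570 nm, viability expressed as percentage of negative control.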

[2] = Anticancer activity against human BE(2)-C cells transfected with full-length human cloned RARbeta2 expressing pMEP4 vector assessed as reduction of cell viability at 20 uM after 72 hrs by Alamar blue assay; assay type: functional; how it was run: as §1
[3] = Anticancer activity against human BE(2)-C cells transfected with full-length human cloned RARbeta2 expressing pMEP4 vector assessed as reduction of cell viability at 5 uM after 96 hrs by Alamar blue assay relative to compound treated pMEP4 empty vector cloned cells; assay type: functional
How it was run: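 RARβ-pMEP4 and empty-vector BE(2)-C cells attached 24 h in 96-well plates, then exposed to ligand at 5 μM for 96 h. Alamar blue absorbance read at 570 nm. Viability of RARβ-transfected cells expressed relative to empty-vector cells. Mean ± SEM from at least three replicates.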

[4] = Upregulation of RARbeta2 mRNA expression in human BE(2)-C cells transfected with full-length human cloned RARbeta2 expressing pMEP4 vector at 10 uM after 24 hrs by quantitative real time PCR analysis relative to control; assay type: functional, cell-based
How it was run: (§2)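 RARβ-pMEP4 BE(2)-C cells attached 24 h in duplicate wells of 6-well plates, then exposed 24 h to compound (1 or 10 μM), 13-cis-retinoic acid (10 μM), AC261066 (10 nM) or DMSO (0.05%). Total RNA isolated, RARβ2 mRNA quantified by real-time PCR as fold change versus control.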

[5] = Anticancer activity against human BE(2)-C cells transfected with pMEP4 empty vector assessed as reduction of cell viability at 10 uM after 72 hrs by Alamar blue assay; assay type: functional; how it was run: as §1
[6] = Anticancer activity against human BE(2)-C cells transfected with full-length human cloned RARbeta2 expressing pMEP4 vector assessed as reduction of cell viability at 10 uM after 72 hrs by Alamar blue assay; assay type: functional; how it was run: as §1
[7] = Upregulation of RARbeta2 mRNA expression in human BE(2)-C cells transfected with full-length human cloned RARbeta2 expressing pMEP4 vector at 10 nM after 24 hrs by quantitative real time PCR analysis relative to control; assay type: functional, cell-based; how it was run: as §2
SH-SY5Y [8] = assay: Anticancer activity against retinoid-sensitive human SH-SY5Y cells assessed as cell viability at 0.01 to 100 uM after 96 hrs by alamar blue assay; assay type: functional, cell-based
How it was run: (§3)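 Alamar blue (resazurin) viability assay in SH-SY5Y or MDA-MB-231 cells grown in DMEM/L-glutamine/10% FCS, 37 °C, 5% CO2. After 24 h attachment in 6 replicate wells, cells were continuously exposed to serial dilutions for 96 h. Absorbance at 570 nm was read at 0 h and 5 h after reagent addition. Viability is % of matched 0.5% DMSO controls; mean ± SEM, three independent experiments.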

[9] = Cytotoxicity against human MRC5 cells assessed as reduction of cell viability at 1 uM after 96 hrs by alamar blue assay; assay type: cell-based; details: read-out: INH
How it was run: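 MRC-5 cells attached 24 h in 96-well plates, exposed to compound at 1 μM for 96 h. Viability by Alamar blue absorbance at 570 nm versus DMSO (0.5%) control.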

SH-SY5Y [10] = assay: Anticancer activity against retinoid-sensitive human SH-SY5Y cells assessed as reduction of cell viability at 20 uM after 96 hrs by alamar blue assay; assay type: functional; how it was run: as §3
MDA-MB-231 [11] = assay: Anticancer activity against retinoid-resistant human MDA-MB-231 cells assessed as reduction of cell viability at 20 uM after 96 hrs by alamar blue assay; assay type: functional; details: MDA-MB-231, 96 h; how it was run: as §3
SH-SY5Y [12] = assay: Anticancer activity against retinoid-sensitive human SH-SY5Y cells assessed as reduction of cell viability at 10 uM after 96 hrs by alamar blue assay; assay type: functional; how it was run: as §3
MDA-MB-231 [13] = assay: Anticancer activity against retinoid-resistant human MDA-MB-231 cells assessed as reduction of cell viability at 1 uM after 96 hrs by alamar blue assay; assay type: functional; details: MDA-MB-231, 96 h; how it was run: as §3
SH-SY5Y [14] = assay: Anticancer activity against retinoid-sensitive human SH-SY5Y cells assessed as reduction of cell viability at 1 uM after 96 hrs by alamar blue assay; assay type: functional; how it was run: as §3
[15] = Anticancer activity against human BE(2)-C cells transfected with pMEP4 empty vector assessed as reduction of cell viability at 1 uM after 72 hrs by Alamar blue assay; assay type: functional; how it was run: as §1
[16] = Upregulation of RARbeta2 mRNA expression in human BE(2)-C cells transfected with full-length human cloned RARbeta2 expressing pMEP4 vector at 1 uM after 24 hrs by quantitative real time PCR analysis relative to control; assay type: functional, cell-based; how it was run: as §2
[17] = Anticancer activity against human BE(2)-C cells transfected with full-length human cloned RARbeta2 expressing pMEP4 vector assessed as reduction of cell viability at 1 uM after 72 hrs by Alamar blue assay; assay type: functional; how it was run: as §1
SH-SY5Y [18] = assay: Anticancer activity against retinoid-sensitive human SH-SY5Y cells assessed as reduction of cell viability at 0.1 uM after 96 hrs by alamar blue assay; assay type: functional; how it was run: as §3

Which results are given for `O=C(Cc1c[nH]c2ccccc12)Nc1nc2ccc(Cl)cc2s1`?
inhibition at 20 µM [1]: 43%; inhibition at 20 µM [2]: 48%

With `Cn1cnnc1SCc1nnc(-c2ccc(Br)s2)o1` as the molecule, how does the inhibition at 5 µM [3] read?
The inhibition at 5 µM was 20%.

Which inhibition at 20 µM [1] does the source give for `CCOc1ccc2nc(NC(=O)Cc3c[nH]c4ccccc34)sc2c1` here?
Its inhibition at 20 µM is 29%.

What about the inhibition at 20 µM [2] of the same molecule?
Its inhibition at 20 µM is 39%.

With `O=C(CCSc1ccccc1)Nc1ccc(-c2cn3ccsc3n2)cc1` as the molecule, how does the inhibition at 5 µM [3] read?
Its inhibition at 5 µM is 20%.

Which inhibition at 5 µM [3] does the source give for `Cc1cccc2sc(NC(=O)CNC(=O)Cc3ccccc3)nc12` here?
The inhibition at 5 µM was 20%.

Which inhibition at 5 µM [3] does the source give for `Cc1nn(CC(C)C)c2sc(C(=O)Nc3nc4ccccc4[nH]3)cc12` here?
Its inhibition at 5 µM is 20%.

With `Cc1nnc(SCc2nnc(-c3cccs3)o2)n1-c1ccccc1` as the molecule, how does the inhibition at 5 µM [3] read?
Its inhibition at 5 µM is 20%.

With `Cc1ccc(NC(=O)c2cc3c(C)nn(CC(C)C)c3s2)c(O)c1` as the molecule, how does the inhibition at 5 µM [3] read?
Its inhibition at 5 µM is 20%.

Which fold change (FC) [4] does the source give for `O=C(CCc1c[nH]c2ccccc12)Nc1nc2ccccc2s1` here?
The fold change (FC) was 1.5.

What about the Activity [5] of the same molecule?
The Activity was 38%.

And the Activity [6]?
Its Activity is 53%.

With `CCCCOCCOc1nc(-c2ccc(C(=O)O)c(F)c2)sc1C` as the molecule, how does the fold change (FC) [7] read?
The fold change (FC) was 2.7.

Which inhibition at 5 µM [3] does the source give for `Cc1cc(C(=O)CSc2nnnn2C2CC2)c(C)n1C1CC1` here?
Its inhibition at 5 µM is 20%.

Which Activity (SH-SY5Y [8]) does the source give for `O=C(Nc1nc2ccccc2s1)C(=O)c1c[nH]c2ccccc12` here?
The Activity was “inactive”.

What does the source list for `CC1=C(/C=C/C(C)=C/C=C/C(C)=C\C(=O)O)C(C)(C)CCC1` [ISOTRETINOIN]?
cytotoxicity at 96 h, 1 µM [9]: 10%; fold change (FC) [4]: 9.3

With `CC1(C)Cc2cccc(OCc3nnc(-c4ccccc4)o3)c2O1` as the molecule, how does the inhibition at 5 µM [3] read?
The inhibition at 5 µM was 20%.

With `N[C@@H](Cc1ccccc1)C(=O)NCC(=O)Nc1nc2ccccc2s1` as the molecule, how does the inhibition at 20 µM (SH-SY5Y [10]) read?
The inhibition at 20 µM was 50%.

And the inhibition at 20 µM (MDA-MB-231 [11])?
The inhibition at 20 µM was 50%.

And the inhibition at 10 µM (SH-SY5Y [12])?
The inhibition at 10 µM was 13%.

Which inhibition at 1 µM (MDA-MB-231 [13]) does the source give for `O=C(Cc1c[nH]c2ccccc12)Nc1nc2ccccc2s1` here?
Its inhibition at 1 µM is 58%.

And the cytotoxicity at 96 h, 1 µM [9]?
Its cytotoxicity at 96 h, 1 µM is 20%.

And the inhibition at 1 µM (SH-SY5Y [14])?
Its inhibition at 1 µM is 55%.

And the inhibition at 1 µM [15]?
The inhibition at 1 µM was 38%.

And the fold change (FC) [16]?
The fold change (FC) was 2.1.

And the inhibition at 1 µM [17]?
The inhibition at 1 µM was 50%.

And the inhibition at 0.1 µM (SH-SY5Y [18])?
Its inhibition at 0.1 µM is 12%.

Reference: ChEMBL document CHEMBL2203119, “Synthesis of retinoid enhancers based on 2-aminobenzothiazoles for anti-cancer therapy” (Bioorg Med Chem, 2012)
